Screening data from PubChem.
In the library only some 0.85% were active in any assay of this set; here they are far more common.
V1R ag counter: V1a receptor agonism, counter-screen for OXTR agonists; AID 2797; CHO-V1R cells, Fluo-8 calcium fluorescence, agonist mode; 0% DMSO, 100% 3 nM vasopressin; activation, % at 3 µM; P37288; hit rate 0.25% among 320,000;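 active = activation above the mean activation of all tested compounds plus 3 SD, per screening run, cut at about 20% in these data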;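 also: signal is peak over basal fluorescence ratio across a 100 second FLIPR read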
Target sequence (P37288 whole entry, looked up): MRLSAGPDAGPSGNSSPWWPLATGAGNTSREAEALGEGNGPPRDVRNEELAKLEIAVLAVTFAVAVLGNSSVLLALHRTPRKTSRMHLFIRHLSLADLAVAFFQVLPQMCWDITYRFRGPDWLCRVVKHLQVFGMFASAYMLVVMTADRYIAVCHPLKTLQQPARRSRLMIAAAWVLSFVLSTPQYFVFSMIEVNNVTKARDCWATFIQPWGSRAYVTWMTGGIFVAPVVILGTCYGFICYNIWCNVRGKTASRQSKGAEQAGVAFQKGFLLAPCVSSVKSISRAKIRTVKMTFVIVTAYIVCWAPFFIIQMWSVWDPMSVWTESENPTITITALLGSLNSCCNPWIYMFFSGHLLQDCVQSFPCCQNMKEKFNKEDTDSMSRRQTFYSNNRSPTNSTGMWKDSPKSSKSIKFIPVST
OXTR agonist: agonists of human oxytocin receptor; P30559; CHO-OTR cells, Fluo-8 calcium fluorescence; normalized: DMSO 0%, oxytocin 100%; activation, % at 3 µM; hit rate 0.32% among 320,000; AID 2435;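 active = activation above the mean of all tested compounds plus 3 SD, cutoff set per screening run, cut at about 20% in these data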;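 also: peak over basal fluorescence ratio from a 100 s FLIPR kinetic read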
TRPML3 agonist: human mucolipin-3 channel agonism; Q8TDD5; HEK293 TRPML3-YFP, Fluo-8 calcium fluorescence; 100% = the carbachol control signal; activation, % at 3 µM; hit rate 0.29% among 220,000; AID 1448;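 active = activation above its plate's cutoff, the mean activation of the plate's test wells plus 3 SD, cut at about 12% in these data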
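Test system: TRPML3-YFP stable HEK293 cells. Doses: single point at 3 µM. Incubation: dye loading 1 h 37 °C then 30 min ambient, 125 s read. Signal: Fluo-8 calcium dye fluorescence, ex 470-495, em 515-575 nm. Measure: percent activation from peak-to-basal fluorescence ratio, scaled between DMSO and carbachol.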
CRFBP-R2 agonist: agonists of human CRF-binding protein/CRF-R2 receptor complex; AID 588473; activation, % at 13.2 µM; HEK293 CRF-R2/CRF-BP, calcium dye fluorescence (FLIPR); percent of saturating CRF peptide response; hit rate 0.46% among 350,000;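 active = activation of at least 50%, plus an integration ratio under a set limit after plate pattern correction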
OXTR potentiate: human OXTR potentiation; P30559; CHO-OTR cells, Fluo-8 calcium fluorescence, potentiator mode; 0% = oxytocin EC15, 100% = EC100; activation, % at 3 µM; hit rate 0.061% among 320,000;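 active = activation above that plate's cutoff, the mean activation of tested compounds plus 3 SD, cut at about 6.6% in these data, passing the limit was not always enough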
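Assay system: CHO cell line stably expressing human OTR | Also added: Oxytocin at about EC15, sub-maximal agonist stimulus | Times: Compound 6 min at room temperature before oxytocin, 100 s read | Measured by: Fluo-8 intracellular calcium fluorescence, ex 470-495, em 515-575 nm | Controls: EC15 oxytocin alone as 0%, 75 nM oxytocin as 100%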
TRPN1 ag: agonists of zebrafish TRPN1 channel; AID 1424; HEK293 zebrafish TRPN1-YFP, Fluo-8 calcium fluorescence; 100% = response to 87 µM carbachol; activation, % at 3 µM; hit rate 0.18% among 220,000;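 active = activation above its plate's cutoff, the mean activation of test wells on that plate plus 3 SD, cut at about 19% in these data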
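Control set: carbachol 87 µM as high control, DMSO as low control; system: HEK293 stable line with zebrafish TRPN1-YFP; read-out: % activation versus carbachol response; detection: intracellular calcium fluorescence with Fluo-8; doses: single test compound dose, 3 µM nominal, 0.3% DMSO; schedule: dye 1 h 37 °C plus 30 min RT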
TRPN1 ag 2: activates zebrafish TRPN1, counter-screen for TRPML3 agonists. activation, % at 3 µM. shares compounds with TRPML3 agonist. HEK293 zebrafish TRPN1-YFP, Fluo-8 calcium fluorescence; scaled: carbachol wells 100%, DMSO wells 0%. hit rate 10% among 310. AID 1525;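 active = mean activation over replicates above a set limit taken from the earlier TRPN1 channel primary screen, cut at about 19% in these data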
TRPML3 confirm: human TRPML3 agonism, confirmation; shares compounds with TRPML3 agonist; HEK293 TRPML3-YFP, Fluo-8 calcium fluorescence; 100% set by carbachol, 0% by DMSO; activation, % at 3 µM; hit rate 80% among 310; AID 1526;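 active = activation above a set limit derived from the earlier primary screen, cut at about 12% in these data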
Of the large screens only hits and unclear results are named; the others gave an inactive call (follow-up assays come after a bar, where shown).

CN(C(=O)c1cccc(NC(=O)Cc2ccc(NC(=O)C3CCCN(S(=O)(=O)c4cccc([N+](=O)[O-])c4)C3)cc2)c1)C1CCC1 (configuration not stated)	none (no result: V1R ag counter, OXTR agonist, TRPML3 agonist, OXTR potentiate, TRPN1 ag)
Cc1ccc(CONC(=O)c2cccc([N+](=O)[O-])c2)cc1	none (no result: TRPML3 agonist, TRPN1 ag)
COc1ccccc1-c1ccc(/C=C2\C=CC(=O)O2)o1	V1R ag counter 44, OXTR agonist 50, TRPML3 agonist 14, CRFBP-R2 agonist 119 | TRPN1 ag 2 21 | TRPML3 confirm 13
Nc1ccc(O)c(C(=O)O)c1	none (no result: TRPML3 agonist, CRFBP-R2 agonist, TRPN1 ag)
Cc1ccc(C)c(OCCn2cc(/C=C(/C#N)C(=O)NCC3CCCO3)c3ccccc32)c1 (configuration not stated)	none
CC(C)(C)c1ccc(N/N=C(\C#N)S(=O)(=O)C(C)(C)C)cc1	none
O=C(Nc1nc(-c2ccc3ccccc3c2)cs1)C1CCN(S(=O)(=O)c2cccs2)CC1	TRPML3 agonist 19.0 | TRPN1 ag 2 inactive | TRPML3 confirm 52.0
Cc1cc(S(=O)(=O)N2CCCCCC2)c(Cl)cc1Cl	TRPML3 agonist 25.9 | TRPN1 ag 2 inactive | TRPML3 confirm 26.7
Nc1ncnc2c(C3OC(CO)C(O)C3O)scc12 (configuration not stated)	none (no result: V1R ag counter, OXTR agonist, TRPML3 agonist, OXTR potentiate, TRPN1 ag)
N#CCCn1nc(-c2ccccc2)cc1Nc1ccccc1NC(=O)C(F)(F)F	none
Brc1ccccc1CN1CCN(Cc2c[nH]c3ccccc23)CC1	none (no result: TRPML3 agonist, TRPN1 ag)
COc1cc(/C=C2\SC(=S)N(c3cccnc3)C2=O)ccc1O	V1R ag counter 26, OXTR agonist 24, TRPN1 ag 21
CN1CCN(CC(=O)Nc2cc(S(=O)(=O)N3CCOCC3)ccc2Cl)CC1	none (no result: TRPML3 agonist, TRPN1 ag)
CC(=Nc1ccccc1O)c1sc2ccccc2c1O	V1R ag counter 31.3, OXTR agonist 26.9, TRPML3 agonist 11.9 | TRPN1 ag 2 20.7 | TRPML3 confirm inactive
COc1cc(/C=C2\SC(=S)N(NC(=O)c3cccnc3)C2=O)ccc1O	none
Cc1ccc(S(=O)(=O)c2cc3c(=O)n4ccccc4nc3n(Cc3ccco3)c2=N)cc1C	CRFBP-R2 agonist 79
C[C@@H]1CN([C@@H](C)CO)S(=O)(=O)c2ccc(-c3ccc(C#N)cc3)cc2O[C@@H]1CN(C)Cc1ccccn1	none (no result: V1R ag counter, OXTR agonist, TRPML3 agonist, OXTR potentiate, TRPN1 ag)
COc1cc(S(=O)(=O)N(C)C2CCCCC2)c(C)cc1C	TRPML3 agonist 54.0 (no result: V1R ag counter, OXTR agonist, OXTR potentiate) | TRPN1 ag 2 inactive | TRPML3 confirm 63.5
CCOc1ccc(-c2nn(-c3ccccc3)cc2/C=C2\SC(=S)N(C3CCS(=O)(=O)C3)C2=O)cc1 (configuration not stated)	CRFBP-R2 agonist 115
Cc1cc(NC(=O)COC(=O)[C@@H](NS(=O)(=O)c2ccccc2)C(C)C)no1	none
O=C(COc1ccccc1C(=O)O)Nc1nc2ccc([N+](=O)[O-])cc2s1	TRPML3 agonist 14.2 | TRPN1 ag 2 21.9 | TRPML3 confirm inactive
CCN(CC)C(=O)c1[nH]cnc1C(=O)N[C@H](C)c1ccccc1	none (no result: TRPML3 agonist, TRPN1 ag)
CN(C)S(=O)(=O)c1cc([N+](=O)[O-])ccc1N1CCCCCC1	TRPML3 agonist 16.0 | TRPN1 ag 2 inactive | TRPML3 confirm 14.5
COc1ccc2nc(N3CCC(C)CC3)c(C#N)cc2c1	none
Cc1ccccc1CN1CCCC(C(=O)Nc2ccccc2Oc2cccnc2)C1 (configuration not stated)	none (no result: TRPML3 agonist, TRPN1 ag)
COc1ccc(C(C(=O)NC2CCCC2)N(Cc2ccccc2)C(=O)c2nsc(Cl)c2Cl)cc1 (configuration not stated)	TRPML3 agonist 17.0 | TRPN1 ag 2 inactive | TRPML3 confirm 24.5
COc1cc(/C=C2/SC(=S)N(CC3CCCO3)C2=O)ccc1O (configuration not stated)	V1R ag counter 32, OXTR agonist 48, TRPML3 agonist 34, CRFBP-R2 agonist 151, TRPN1 ag 37
Cc1ccc(Cl)cc1N1CCN(S(=O)(=O)c2c(C)[nH]c(C)c2C(=O)N2CCCCC2)CC1	none (no result: TRPML3 agonist, TRPN1 ag)
